High-throughput results (PubChem BioAssay)
An excerpt weighted towards active compounds, which were near 2.3% of everything screened.
TRPC4 agonist = activators of mouse TRPC4 channel. Q9QUQ5. HEK293 TRPC4beta/mu-opioid, Fluo4 calcium fluorescence; stronger effect = higher value. B-score at 10 µM. 310,000 tested, 0.49% active. AID 2237;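 active means B-score above 5 SD of library B-scores, and initial fluorescence ratio not above library mean plus 5 SD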;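 further: positive B-score marks a calcium rise read as TRPC4 activation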
Target sequence (Q9QUQ5 whole entry, looked up): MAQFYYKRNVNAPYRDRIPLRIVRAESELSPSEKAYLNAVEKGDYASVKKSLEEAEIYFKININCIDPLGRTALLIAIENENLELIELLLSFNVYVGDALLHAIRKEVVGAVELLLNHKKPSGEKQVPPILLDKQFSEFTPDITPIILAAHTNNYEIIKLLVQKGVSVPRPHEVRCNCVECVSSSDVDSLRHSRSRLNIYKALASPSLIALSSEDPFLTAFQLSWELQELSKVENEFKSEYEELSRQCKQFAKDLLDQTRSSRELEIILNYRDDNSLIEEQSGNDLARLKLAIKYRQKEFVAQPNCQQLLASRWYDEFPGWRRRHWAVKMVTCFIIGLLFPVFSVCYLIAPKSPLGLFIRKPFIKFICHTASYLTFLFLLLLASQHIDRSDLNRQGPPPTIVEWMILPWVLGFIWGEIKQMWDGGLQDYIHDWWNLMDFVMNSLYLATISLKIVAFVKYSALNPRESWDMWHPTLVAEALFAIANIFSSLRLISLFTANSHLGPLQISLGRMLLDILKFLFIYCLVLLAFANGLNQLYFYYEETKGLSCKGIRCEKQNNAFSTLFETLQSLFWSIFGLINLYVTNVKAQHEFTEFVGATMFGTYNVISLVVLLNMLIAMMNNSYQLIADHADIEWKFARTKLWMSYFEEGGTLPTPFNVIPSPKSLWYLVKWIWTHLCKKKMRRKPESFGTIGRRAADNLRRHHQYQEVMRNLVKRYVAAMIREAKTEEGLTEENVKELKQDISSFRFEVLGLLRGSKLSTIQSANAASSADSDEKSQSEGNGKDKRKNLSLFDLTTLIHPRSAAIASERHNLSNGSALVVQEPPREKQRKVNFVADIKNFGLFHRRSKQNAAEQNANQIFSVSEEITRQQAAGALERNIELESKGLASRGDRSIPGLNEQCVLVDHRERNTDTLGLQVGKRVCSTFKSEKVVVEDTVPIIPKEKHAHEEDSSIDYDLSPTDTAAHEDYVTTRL
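System: HEK293 cells stably co-expressing mouse TRPC4beta and mu-opioid receptor; Schedule: Fluo4 dye loading 45 min at room temperature, 110 s recording; Detection: Fluo4 fluorescence, kinetic; Evaluation: B-scored integrated calcium fluorescence ratio; Controls: buffer (low) and maximal DAMGO (high).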
TRPC6 inh = mouse TRPC6 channel inhibition. Q61143. 310,000 tested, 1.1% active. HEK293-TRPC6, membrane potential dye, ACh-evoked depolarization; stronger effect = lower value. B-score at 10 µM. AID 2553;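 active means B-score under library mean minus 3 SD, initial fluorescence not abnormally high, positive integrated signal ratio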;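 further: B-score derived from integrated fluorescence ratio over the kinetic read; more negative B-score means stronger inhibition of depolarization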
TRPC4 block = inhibitors of mouse TRPC4 channel; 300,000 tested, 0.39% active; HEK293 TRPC4beta/mu-opioid, DAMGO-evoked Fluo4 calcium flux; stronger effect = lower value; B-score at 10 µM; Q9QUQ5;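 active means B-score over 3 SD under the library average, no early fluorescence shift, positive overall ratio signal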
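Signal: kinetic Fluo4 fluorescence imaging of calcium influx. Material: stable TRPC4beta/mu-opioid receptor HEK293 cells. Probe or stimulus: DAMGO in two steps, submaximal then maximal.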
TRPC6 act = activates the mouse TRPC6 cation channel; HEK293-TRPC6 membrane potential dye fluorescence; stronger effect = higher value; B-score at 10 µM; Q61143; 310,000 tested, 0.13% active;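 active means B-score of the integrated fluorescence ratio above library mean plus 3 SD, and starting fluorescence ratio within library mean plus 5 SD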;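 further: higher score means more depolarization so channel activation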
TRPC4 PAM = allosteric potentiators of mouse TRPC4 channel; Q9QUQ5; HEK293 TRPC4beta/mu-opioid, DAMGO EC20, Fluo-4 Ca2+ flux; stronger effect = higher value; 310,000 tested, 0.42% active; B-score at 10 µM; AID 2227;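 active means B-score of calcium response area above 5 SD of library B-scores, with initial fluorescence ratio within 5 SD of library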;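 further: B-score of integrated fluorescence ratio over time as area under calcium response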
* marks the source's active call; other numbers are inactive results; i = inactive.

SMILES | TRPC4 agonist | TRPC6 inh | TRPC4 block | TRPC6 act | TRPC4 PAM
Cc1c(Cl)cccc1NC(=S)N1CCCN(Cc2ccc(F)cc2)C1 | 44* | i | i | i | i
CCOC(=O)COc1cc(-n2c(=S)[nH]c3ccccc3c2=O)c(Cl)cc1Cl | i | i | i | i | 31*
O=c1ccc(-c2ccc(S(=O)(=O)NCC3CCN(Cc4cccc(F)c4)CC3)s2)n[nH]1 | i | i | i | i | 10*
COc1ccc(NC(=O)Nc2ccc(C(C)C)cc2)cc1 | i | i | -6* | i | i
COc1ccc(/C=N/n2nnnc2N)c(OC)c1 | i | i | i | i | i
CCN(CC)CCOc1ccc(Br)cc1 | i | i | i | i | 11*
CCOC(=O)C1CCN(c2nc3ccccc3nc2C(C#N)C(=O)OCCOC)CC1 (stereo unspecified) | i | i | -7* | i | i
COc1ccc(NC(=O)C2CCCN(S(=O)(=O)c3ccc4c(c3)CC(C)N4C(C)=O)C2)cc1 (stereo unspecified) | i | i | i | i | i
COc1ccccc1NS(=O)(=O)c1cc(NC(=O)c2ccncc2)ccc1N1CCCC1 | i | i | i | i | i
COc1cccc(Nc2ccc([N+](=O)[O-])c3nonc23)c1 | i | i | i | i | i
O=C(CNc1ccc(Br)cc1)c1ccc(O)cc1 | i | i | -8* | i | i
CCOc1ccc(N/C(N)=N/c2nc(C)cc(C)n2)cc1 | i | i | i | i | i
Nc1ccc(-c2cc3ccccc3oc2=O)cc1 | i | i | i | i | i
Cc1cc(C)c(C)c(OCCN2CCOCC2)c1 | i | i | i | i | 10*
CC(=O)C(C(C)=O)c1cc(NS(=O)(=O)c2ccccc2)ccc1NS(=O)(=O)c1ccccc1 | 47* | i | i | i | i
CCN(CC)CCN(C(=O)c1ccc2c(c1)CCCC2)c1nc2ccc(F)cc2s1 | i | i | i | i | i
CCOc1ccc(NC(=O)c2c(NC(=O)CNCCN3CCOCC3)sc3c2CCC3)cc1 | i | -5.7* | i | i | i
CCOC(=O)C1(CCOc2ccccc2)CCN(Cc2ccc(O)cc2)CC1 | i | i | i | i | i
CC1(C)NC(=O)N(CCCCOc2ccc3ccccc3c2Cl)C1=O | i | i | i | i | i
CCN(CC(=O)NCc1ccc(Cl)cc1)C(=O)C1CCN(S(=O)(=O)c2ccc(OC)c(OC)c2)CC1 | i | i | i | i | i
O=C(/C=C/c1ccc(Cl)cc1)N1CCN(Cc2ccccc2)CC1 | i | i | i | i | i
c1ccc(CN2CCN(Cc3c[nH]c4ccccc34)CC2)cc1 | i | i | -6* | i | i
COC1=C(Nc2ccc(C)cc2)C(=O)c2ccccc2C1=O | i | i | i | i | i
CCOC(=O)C1CCCN(C2=C(NS(=O)(=O)c3ccc(Br)cc3)C(=O)c3ccccc3C2=O)C1 (stereo unspecified) | i | i | i | i | i
COc1ccc(OC)c(CN2CCN(C(=O)c3ccc(F)cc3)CC2)c1 | i | i | i | i | i
SMILES | TRPC4 agonist | TRPC6 inh | TRPC4 block | TRPC6 act | TRPC4 PAM
O=C(Nc1cnccn1)Nc1cccc(Cl)c1Cl | i | i | i | i | i
Cc1nn(-c2nnc(NCc3ccccc3)nn2)c(C)c1Br | i | i | i | i | 17*
O=[N+]([O-])c1ccc(/C=N/Nc2nc(NCc3ccccc3)nc(N3CCOCC3)n2)cc1 | i | i | i | i | i
Cc1ccn2c(CNCCn3cccn3)c(C(=O)N3CCCCCC3)nc2c1 | i | i | i | i | i
O=C(CC1CCCCC1)c1c(O)c2ccccc2oc1=O | 99* | i | i | i | i
Cc1ccc2oc(C(=O)N(C)Cc3ccc(C)o3)c(C)c2c1 | i | i | -6* | i | i
